KCNK9 block: human KCNK9 channel inhibition; Q9NPC2; HEK293 KCNK9, FluxOR thallium flux fluorescence; stronger effect = lower value; B-score at 10 µM; 310,000 tested, 1.2% active; AID 488922;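 active means ratio B-score over 3 SD below the library mean, with starting fluorescence within 5 SD of its mean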;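 further: negative B-score means less thallium flux so channel inhibition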
Kir21 block: inhibitors of mouse Kir2.1 inward-rectifier potassium channel | HEK293-Kir2.1, FluxOR thallium flux fluorescence; stronger effect = lower value | B-score at 10 µM | AID 1672 | P35561 | 310,000 tested, 0.85% active;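 active means fluorescence ratio B-score at or below minus 3 SD of library scores, with starting-brightness B-score within 2 SD, cut at about -4.2 in these data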;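 further: channel flux triggered by added potassium and thallium sulfate stimulus; B-score of peak minus minimum fluorescence over baseline after thallium stimulus; more negative B-score means stronger Kir2.1 block with less thallium influx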
KCNQ1 block: inhibitors of human KCNQ1 potassium channel | 310,000 tested, 1.3% active | P51787 | CHO-K1 KCNQ1, FluxOR thallium flux fluorescence; stronger effect = higher value | B-score at 10 µM | AID 2642;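 active means compounds whose thallium flux B-score, printed positive for inhibition, exceeds three library SD while starting fluorescence stays within three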;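 further: channel opened by potassium depolarization with thallium stimulus after 20 min compound exposure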
Target sequence (P51787 whole entry, looked up): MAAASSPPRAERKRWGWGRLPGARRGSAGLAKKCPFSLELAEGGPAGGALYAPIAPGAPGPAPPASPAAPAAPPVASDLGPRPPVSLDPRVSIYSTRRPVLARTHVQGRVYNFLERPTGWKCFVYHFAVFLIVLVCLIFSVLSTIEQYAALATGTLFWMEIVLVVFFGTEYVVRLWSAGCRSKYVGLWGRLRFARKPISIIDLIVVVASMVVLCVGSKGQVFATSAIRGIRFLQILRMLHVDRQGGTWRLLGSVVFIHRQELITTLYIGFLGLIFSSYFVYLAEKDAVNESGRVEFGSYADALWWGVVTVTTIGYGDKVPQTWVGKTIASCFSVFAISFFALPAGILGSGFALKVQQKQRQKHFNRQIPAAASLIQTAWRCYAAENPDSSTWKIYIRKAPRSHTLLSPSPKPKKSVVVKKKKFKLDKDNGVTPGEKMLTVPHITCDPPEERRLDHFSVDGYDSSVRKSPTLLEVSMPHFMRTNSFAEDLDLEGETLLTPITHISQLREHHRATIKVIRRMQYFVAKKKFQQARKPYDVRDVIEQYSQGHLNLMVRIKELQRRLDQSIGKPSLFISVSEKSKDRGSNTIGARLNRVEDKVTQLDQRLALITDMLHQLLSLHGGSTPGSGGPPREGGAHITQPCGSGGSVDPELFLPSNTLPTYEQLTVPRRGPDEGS
KCNQ1 pot: human KCNQ1 channel potentiation or activation. 310,000 tested, 0.35% active. P51787. CHO-K1 KCNQ1, thallium flux FluxOR fluorescence; stronger effect = higher value. B-score at 10 µM;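 active means fluorescence ratio B-score, a plate-corrected score, at least three library SD, with initial intensity B-score within 5 SD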
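Assay system: CHO-K1 cells stably expressing KCNQ1. Medium: assay buffer for compound exposure, DMSO matched across wells. Timing: 37 °C overnight plating, 90-min dark dye load, 20-min compound pretreatment. Signal: kinetic FluxOR fluorescence, 10 s baseline plus 110 s post-stimulus.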
KCNK3 inh: human KCNK3 channel inhibition, primary screen; B-score at 10 µM; CHO-KCNK3 thallium flux, FluxOR fluorescence; stronger effect = lower value; O14649; 340,000 tested, 0.84% active; AID 602410;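 active means B-score under library mean minus 4 SD, starting fluorescence ratio at most library mean plus 5 SD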;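 further: more negative B-score means stronger inhibition of thallium flux through KCNK3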
hERG protect: compounds protecting human hERG from proarrhythmic drug block; 310,000 tested, 0.51% active; activation (rescue from dofetilide block), less the hit threshold, % at 10 µM; AID 1511; Q12809; CHO-hERG, FluxOR thallium flux, dofetilide IC70 present;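 active means activation above the mean of controls blocked by dofetilide plus 5 SD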;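 further: thallium influx through hERG after potassium depolarization seen as dye fluorescence rise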
KCNQ1 inh valid: reconfirmed blocker of the human KCNQ1 potassium channel; shares compounds with KCNQ1 block; KCNQ1 cell line, FluxOR thallium flux fluorescence; inhibition, % at 10 µM; 1,600 tested, 93% active;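 active means primary screen active, with duplicate mean exceeding buffer control mean plus 3 SD of buffer wells, cut at about 28% in these data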
CHO Tl flux: KCNQ1 inhibitor counter-screen hit in parental CHO cells | fluorescence ratio (Tl flux) at 10 µM | 1,600 tested, 21% active | AID 588366 | shares compounds with KCNQ1 block | parental CHO-K1, FluxOR thallium flux fluorescence ratio; stronger effect = lower value; zero means no signal rise above baseline;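 active means mean of duplicate thallium-flux fluorescence ratios in parental host cells more than 5 SD below the buffer control mean, cut at about 0.38 in these data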;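 further: ratio is peak minus minimum fluorescence divided by baseline fluorescence; actives read low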
KCNQ1 ephys val: blocks human KCNQ1 current in automated patch clamp. 490 tested, 20% active. KCNQ1-CHO cells. calls only at 10 µM. shares compounds with KCNQ1 block;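 active means KCNQ1 current drop exceeding 3 SD of negative control wells, seen in both duplicate runs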;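 further: steady state current during a 2 s step from -80 to +40 mV; negative values mean current inhibition and positive values mean potentiation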
KCNQ2 inh: rat KCNQ2 inhibition in KCNQ1 inhibitor specificity screen; shares compounds with KCNQ1 block; 1,600 tested, 71% active; KCNQ2 cells, FluxOR thallium flux fluorescence; inhibition, % at 10 µM;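 active means mean percent inhibition of the KCNQ2 thallium signal more than 5 SD above the buffer-only control wells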;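 further: KCNQ2 expressed in CHO cells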
KCNQ1-KCNE1 inh: KCNQ1 inhibitor that also blocks human KCNQ1/KCNE1 channel; shares compounds with KCNQ1 block; KCNQ1/KCNE1 cells, FluxOR thallium flux fluorescence; inhibition, % at 10 µM; 1,600 tested, 77% active;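 active means mean percent inhibition of duplicate wells above the buffer-only control mean plus 3 SD of those controls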
Numbers stand for hits. A selection: hits, their analogues and other compounds. The true share with any hit is near 3.8%.

Results for CCCc1cc(C(=O)Nc2ccc(C(=O)c3ccc(F)cc3)cc2)n(C)n1 ?
KCNK9 block: inactive; Kir21 block: inactive; KCNQ1 block: 6; KCNQ1 pot: inactive; KCNK3 inh: -12; hERG protect: inactive; KCNQ1 inh valid: active; CHO Tl flux: inactive; KCNQ2 inh: 137%; KCNQ1-KCNE1 inh: active

How did Cc1csc2ncnc(N3CCN(S(=O)(=O)c4cccc(C(F)(F)F)c4)CC3)c12 do in these assays?
KCNK9 block: inactive; Kir21 block: inactive; KCNQ1 block: 19; KCNQ1 pot: inactive; KCNK3 inh: inactive; hERG protect: inactive; KCNQ1 inh valid: 134.0; CHO Tl flux: inactive; KCNQ1 ephys val: inactive; KCNQ2 inh: 113.0%; KCNQ1-KCNE1 inh: 129.5%

What do the screens show for `O=S(=O)(NCc1ccccc1)NCc1ccc(Cl)cc1Cl`?
KCNK9 block: inactive; Kir21 block: inactive; KCNQ1 block: inactive; KCNQ1 pot: inactive; KCNK3 inh: inactive; hERG protect: inactive

Results for O=c1ccc2cc(S(=O)(=O)NCc3ccccc3)ccc2[nH]1 ?
KCNK9 block: inactive; Kir21 block: inactive; KCNQ1 block: inactive; KCNQ1 pot: inactive; KCNK3 inh: inactive; hERG protect: inactive

How did O=C(O)C1CC=CCC1C(=O)Nc1ccc2c(c1)CCC2 (centres undefined) do in these assays?
KCNK9 block: inactive; Kir21 block: inactive; KCNQ1 block: 6; KCNQ1 pot: inactive; KCNK3 inh: inactive; hERG protect: inactive; KCNQ1 inh valid: inactive; CHO Tl flux: inactive; KCNQ2 inh: inactive; KCNQ1-KCNE1 inh: inactive

Results for CCN(CC)c1ccc(NC(=O)COC(=O)/C=C/c2nc3ccccc3s2)cc1 ?
KCNK9 block: inactive; Kir21 block: inactive; KCNQ1 block: inactive; KCNQ1 pot: inactive; KCNK3 inh: inactive; hERG protect: inactive

How did COc1ccc(S(=O)(=O)N2CCN(c3nn(C)c(=O)n(C)c3=O)CC2)cc1 do in these assays?
KCNK3 inh: inactive

What do the screens show for `S=C(NCc1ccc(Cl)cc1Cl)NC1CCCCC1`?
KCNK9 block: inactive; Kir21 block: inactive; KCNQ1 block: 7; KCNQ1 pot: inactive; KCNK3 inh: inactive; hERG protect: inactive; KCNQ1 inh valid: 152; CHO Tl flux: inactive; KCNQ1 ephys val: active; KCNQ2 inh: 65%; KCNQ1-KCNE1 inh: inactive

Results for CCOC(=O)c1c(C)[nH]c(C)c1C(=O)CSc1nc2ccccc2c(=O)n1-c1ccc(C)cc1 ?
KCNK9 block: inactive; Kir21 block: inactive; KCNQ1 block: 6; KCNQ1 pot: inactive; KCNK3 inh: inactive; hERG protect: inactive; KCNQ1 inh valid: 58; CHO Tl flux: inactive; KCNQ2 inh: inactive; KCNQ1-KCNE1 inh: 58%

What do the screens show for `CC(C)NC(=O)N1c2ccccc2Sc2ccccc21`?
KCNK9 block: inactive; Kir21 block: inactive; KCNQ1 block: inactive; KCNQ1 pot: inactive; KCNK3 inh: inactive; hERG protect: inactive

Results for CCCCCOc1ccc(Br)cc1CSC(=N)N ?
KCNK9 block: inactive; Kir21 block: -12; KCNQ1 block: 9; KCNQ1 pot: inactive; KCNK3 inh: inactive; hERG protect: inactive; KCNQ1 inh valid: 125; CHO Tl flux: 0.37; KCNQ2 inh: 86%; KCNQ1-KCNE1 inh: 94%

Screening results (PubChem BioAssay)
